# Measurements from different studies.
# Protocols differ between the studies behind these lines.
# Read-out: cell growth or viability
SMILES,cell line,method,tested at,time,endpoint,result
O=C(NCc1ccccc1)c1cn(Cc2ccc(C(F)(F)F)cc2)c2ccc(Oc3ccccc3)cc2c1=O,HCC1419,,,72 h,CC50,> 50000 nM
CC[C@@]1(O)C(=O)OCc2c1cc1n(c2=O)Cc2cc3ccccc3nc2-1,PANC-1,SRB,,48 h,IC50,157 nM
Cc1ncsc1-c1ccc([C@H](C)NC(=O)[C@@H]2C[C@@H](O)CN2C(=O)[C@@H](c2cc(N3CCC(CN4CCC(OC5CC(Oc6cc(N7C8CCC7CN(c7cc(-c9ccccc9O)nnc7N)C8)ccn6)C5)CC4)CC3)no2)C(C)C)cc1 (some centres unmarked),NCI-H1944,ATP luminescence,,7 days,IC50,20.3 nM
CC[C@H](C)[C@@H]([C@@H](CC(=O)N1CCC[C@H]1[C@H](OC)[C@@H](C)C(=O)N[C@H](C)[C@@H](O)c1ccccc1)OC)N(C)C(=O)[C@@H](NC(=O)[C@@H](NC)C(C)C)C(C)C,L02,CCK-8,,,IC50,25.3 nM
CCOc1ccccc1-n1c(CN2CCNCC2)nc2ccc(F)cc2c1=O,PANC-1,ATP luminescence,,72 h,IC50,40 nM
COc1cnc(OC)n2nc(NS(=O)(=O)c3c(OCC(F)F)cccc3C(F)(F)F)nc12,L02,CCK-8,1.56 µM,72 h,inhibition,0%
O=C1c2ccccc2-c2c3c(cc4ccnc1c24)OCO3,MOLT-3,XTT,,75 h,IC50,7900 nM
N.N.[Cl][Pt][Cl],REH,ATP luminescence,,72 h,IC50,780 nM
